Assay outcomes as filed in PubChem BioAssay.
Rpn11 inh – inhibitors of human proteasome Rpn11; inhibition, % at 20 µM; AID 588493; 0.59% of 360,000 active; human 26S proteasome, Ub4-pepOG fluorescence polarization; 20S core pre-blocked with epoxomicin; O00487;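 active = inhibition at 20 µM, scaled to each plate's controls, above about 33%, limit read from the data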
CSN deneddyl inh – blocks human CSN-mediated cullin deneddylation; Q92905; Purified CSN, SCF-Nedd8-OG deneddylation, fluorescence polarization; inhibition, % at 12.5 µM; 0.38% of 360,000 active;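 active = pattern-corrected inhibition above about 35%, with an unprinted fluorescence ratio check between 0.5 and 1.5, limit read from the data, passing the limit was not always enough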
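Material: human Csn5 produced in HEK293T cells; Input: enzyme 0.24 nM; Reagent: SCFSkp2-Nedd8OG substrate at 10 nM final; Dosing: 12.5 µM compound; Incubation: 90 min reaction at room temperature; Detection: fluorescence polarization of the substrate; Evaluation: % inhibition of substrate cleavage by Csn5; Control set: substrate-only high control, full reaction low control.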
HNF4A DNA FP – change in binding of human HNF4 alpha to DNA. HNF4a-FITC DNA binding, fluorescence polarization, 1 h. P41235. AID 1224865. 0.3% of 360,000 active. activity change, % at 10 µM; in the data active = activity change above about 30%, passing the limit was not always enough
Target sequence (P41235 whole entry, looked up): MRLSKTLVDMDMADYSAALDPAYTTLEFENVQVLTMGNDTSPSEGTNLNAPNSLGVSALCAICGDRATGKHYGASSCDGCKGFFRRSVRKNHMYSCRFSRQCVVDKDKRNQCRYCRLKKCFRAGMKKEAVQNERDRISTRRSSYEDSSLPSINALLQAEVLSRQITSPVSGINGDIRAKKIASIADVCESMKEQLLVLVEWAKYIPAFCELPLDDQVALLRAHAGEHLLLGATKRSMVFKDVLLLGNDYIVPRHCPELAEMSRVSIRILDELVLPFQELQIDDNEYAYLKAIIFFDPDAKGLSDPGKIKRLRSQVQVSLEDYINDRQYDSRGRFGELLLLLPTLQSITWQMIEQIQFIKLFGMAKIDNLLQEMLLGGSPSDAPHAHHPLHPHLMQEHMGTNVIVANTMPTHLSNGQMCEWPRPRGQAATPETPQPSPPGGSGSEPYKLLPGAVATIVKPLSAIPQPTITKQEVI
TPT1 inh – C. albicans TPT1 enzyme inhibition; recombinant caTPT1, FP RNA substrate dephosphorylation; inhibition, % at 5 µM; 0.81% of 300,000 active; AID 1962;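 active = inhibition above the mean of all tested compounds plus 3 SD, set per screening campaign, cut at about 24% in these data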
caTPT1 confirm – confirmation of Candida albicans TPT1 inhibitors; inhibition, % at 5 µM; recombinant caTPT1, fluorescence polarization, RNase T1 coupled; shares compounds with TPT1 inh; 74% of 2,400 active;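 active = inhibition above the primary screen limit, the mean inhibition of all tested compounds plus 3 SD, cut at about 25% in these data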
RNase T1 inh – RNase T1 inhibition in TPT1 counter-screen; inhibition, % at 5 µM; 83% of 2,400 active; shares compounds with TPT1 inh; RNase T1 cleavage, fluorescence polarization, 1536-well;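 active = inhibition above the solvent-only control well mean plus 3 SD, limit set per screening run, cut at about 23% in these data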;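 also: inhibitors block cleavage so intact labeled substrate keeps polarization high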
Target sequence (P00651 whole entry, looked up): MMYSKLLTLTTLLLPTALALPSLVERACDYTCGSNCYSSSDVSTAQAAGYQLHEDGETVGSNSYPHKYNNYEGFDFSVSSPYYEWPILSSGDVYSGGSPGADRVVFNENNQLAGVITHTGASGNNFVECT
Rpn11 inh conf – confirmation of human proteasome Rpn11 inhibitors; shares compounds with Rpn11 inh; purified human 26S proteasome, Ub4-pepOG fluorescence polarization; proteasome pretreated with epoxomicin; 29% of 1,900 active; AID 602318; inhibition, % at 20 µM
MMP-2 counter – MMP-2 (human) inhibition counter-screen; shares compounds with Rpn11 inh; recombinant MMP-2, FRET peptide cleavage fluorescence; inhibition, % at 20 µM; 4% of 1,900 active; AID 602330;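 also: human MMP-2 activated beforehand with APMA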
Thrombin inh – thrombin (bovine) inhibition counter-screen; shares compounds with Rpn11 inh; bovine thrombin cleavage of Ub4-pepOG, fluorescence polarization; 13% of 1,900 active; inhibition, % at 20 µM;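 active = mean inhibition at least 40% at 20 µM, or signal 3 deviations below plate average, so some actives read negative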
HNF4A confirm – change in binding of human HNF4 alpha to DNA, retest. shares compounds with HNF4A DNA FP. HNF4A-FITC DNA binding, fluorescence polarization, 1 h. activity change, % at 12.5 µM. 99% of 210 active. AID 1224897; call rule not given here
Hits are given with their value; 0 = inactive; - = no result shown. Only some compounds are listed: those with a hit (about 1.5% of all), similar ones and a draw of the others. Rule as the data show it, unless noted: active = inhibition above about 40%; inactive = the rest.

SMILES	Rpn11 inh	CSN deneddyl inh	HNF4A DNA FP	TPT1 inh	caTPT1 confirm	RNase T1 inh	HNF4A confirm	others
CN1C(=O)/C(=C\C=C2/CCCN2C)N(C)C1=S	76.8	0	61.9	60.2	88.4	102.3	92.8	Rpn11 inh conf=74.5;MMP-2 counter=0;Thrombin inh=60.3
COC(=O)[C@H]1[C@H]2C[C@@H]3c4[nH]c5cc(OC)ccc5c4CCN3C[C@H]2C[C@@H](OC(=O)c2ccc(N)cc2)[C@@H]1OC	-	0	42.6	62.1	86.4	91.4	64.9
CN[C@H]1C[C@H]2c3[nH]c4ccc(-c5cccc(C)c5)cc4c3CCN2C[C@H]1[C@H](C)O	0	0	0	-	-	-	-
Cc1ccccc1C(=O)/C=C1/SCC(=O)N1C	70.6	46.2	37.8	26.8	0	27.5	59.4	Rpn11 inh conf=48.7;MMP-2 counter=0;Thrombin inh=0
CCOc1ncccc1C(=O)NCC(c1ccco1)N1CCCCC1 (centres undefined)	0	0	0	-	-	-	-
CN1CCc2c(sc(NC(=O)c3ccc(S(=O)(=O)N4CCCC4)cc3)c2C(N)=O)C1	-	0	35.5	115.9	132.8	133.7	32.1
CN(C)c1ccc(-c2sc(Nc3ccccc3)n[n+]2-c2ccc(F)cc2)cc1	0	0	69	35	93	98	80
CCN(CC)S(=O)(=O)c1ccc(N2CCN(C)CC2)c(NC(=O)COc2ccc(F)cc2Cl)c1	0	0	0	0	-	-	-
O=C(NN1C(=O)/C(=C/c2cccs2)SC1=S)c1ccccc1	0	0	0	0	-	-	-
Cn1cccc1/C=C1\SC(=S)N(NC(=O)c2cccc(Cl)c2)C1=O	-	35.7	61.2	86.0	97.6	110.5	97.1
Cc1ccc(-n2nc3c(N4CCC(C(=O)N5CCC(C(N)=O)CC5)CC4)nnc(C)c3c2C)cc1	-	0	49.4	35.0	39.6	48.0	48.4
O=C(c1ccc2c(c1)CCC2)N1CCN(Cc2ccccc2)CC1	0	0	0	-	-	-	-
COc1ccccc1N1C(=O)S/C(=C\c2ccc(C)s2)C1=O	96.4	0	43.1	34.4	38.0	53.4	76.0	Rpn11 inh conf=56.8;MMP-2 counter=0;Thrombin inh=0
O=c1c2ccccc2nc(/C=C/c2ccccc2)n1CCCO	0	0	0	0	-	-	-
COc1ccc2c(/C=N/Nc3ccc(C(=O)O)cc3)c[nH]c2c1	-	0	52.3	55.9	38.6	49.6	35.1
COc1ccc(N/C=C/c2nc(SC)nnc2C)cc1	-	0	44.6	111.3	108.1	110.9	61.7
CN(C(=O)COC(=O)c1ccc([N+](=O)[O-])cc1N)c1ccccc1	0	42.5	42.5	84.4	74.7	82.4	91.9
O=c1[nH]c(/C=C/c2ccc(Br)cc2)nc2ccccc12	0	0	0	0	-	-	-
CCC(C)c1ccc(N(C(=O)c2ccco2)C(C(=O)NC2CCCC2)c2cccnc2)cc1 (centres undefined)	0	0	0	0	-	-	-
COc1ccc(/C=C2/SC(=S)N(NS(=O)(=O)c3ccccc3)C2=O)cc1	0	0	0	0	-	-	-
CSc1nnc(C)c(/C=C/Nc2ccc(Cl)cc2)n1	-	0	59.1	153.7	121.1	117.2	54.7
N#CCC(=O)Nc1ccc(C(=O)NCC(c2ccco2)N2CCCCC2)cc1 (centres undefined)	-	42.5	67.0	47.8	55.9	66.5	44.0
Nc1nnc(SCc2nc3scc(-c4ccccc4)c3c(=O)[nH]2)s1	70.0	0	45.2	36.2	40.9	53.9	56.5	Rpn11 inh conf=69.9;MMP-2 counter=0;Thrombin inh=60.2
COc1cc(/C=C/c2cc(C(F)(F)F)[nH]c(=O)n2)cc(OC)c1OC	0	0	0	-	-	-	-
CC(C)C(N)c1csc(Nc2ccc(C(=O)c3ccccc3)cc2)n1 (centres undefined)	0	0	0	-	-	-	-
SMILES	Rpn11 inh	CSN deneddyl inh	HNF4A DNA FP	TPT1 inh	caTPT1 confirm	RNase T1 inh	HNF4A confirm	others
COc1ccc(NC(=O)C2(C)CCCN2C(=O)C(C)C)cc1OC (centres undefined)	0	0	0	-	-	-	-
Cc1ccc(C(=O)OCC(=O)N(C)c2ccccc2)c(C)c1	0	0	0	0	-	-	-
CSc1nc(-c2ccccc2)nc(NC(=O)c2ccccc2)c1C(C)=O	0	0	0	0	-	-	-
Cc1ccc(S(=O)(=O)NCc2cccnc2)cc1C(=O)NC1CCCCC1	0	0	0	0	-	-	-
COc1cccc(C(=O)O)c1OS(=O)(=O)c1ccc(C)cc1	0	0	0	-	-	-	-
COc1ccc(NC(=O)CN(C)C(=O)CSc2nc3ccccc3s2)cc1	-	0	42.8	36.3	35.5	45.4	46.3
CC(=O)Nc1ccc(S(=O)(=O)NCc2nc(-c3cccc(C)c3)no2)cc1	-	0	62.4	41.3	72.7	80.0	63.9
Cc1ccc(C(=O)NCC(=O)N(C)Cc2ccccc2C)s1	0	0	0	-	-	-	-
COc1cc(/C=C2\N=C3CCCCCN3C2=O)ccc1O	152.0	56.8	46.9	50.2	69.0	72.6	76.1	Rpn11 inh conf=88.3;MMP-2 counter=0;Thrombin inh=67.0
CCCCCCCCC(=O)N1C(C)CCC1C (centres undefined)	0	0	0	-	-	-	-
Oc1ccc(Cl)cc1N=Cc1sc2ccccc2c1Cl	0	0	0	0	-	-	-
CC1Nc2ccc(C(=O)NC3CCCCC3)cc2NC1=O (centres undefined)	-	56.9	61.0	33.7	38.5	48.5	49.1
Cc1sc2nc(CSc3nnnn3-c3ccc(Cl)cc3)[nH]c(=O)c2c1C	-	0	37.8	30.5	40.0	49.4	32.5
Cc1c(N=C/C=C2\N(C)c3ccccc3C2(C)C)c(=O)n(-c2ccccc2)n1C	0	0	0	0	-	-	-
CCN1C(=O)CS/C1=C(\C#N)S(=O)(=O)c1ccccc1	42.2	0	40.0	103.8	79.6	90.2	42.9	Rpn11 inh conf=0;MMP-2 counter=0;Thrombin inh=0
C#CCOCCOCCOCCNc1nc(N2CCOCC2)nc(N2CCN(C(=O)[C@H](Cc3cc4ccccc4[nH]3)n3cc([C@@H](N)CC(C)C)nn3)CC2)n1	0	0	0	0	-	-	-
N#Cc1ccc(-c2cccnc2)nc1SCC(=O)c1ccccc1	-	0	46.2	67.2	66.1	73.5	48.9
C=CCc1c(C)nc(-c2ccccc2)nc1Nc1ccccc1O	55	0	0	25	40	52	-	Rpn11 inh conf=0;MMP-2 counter=0;Thrombin inh=0
CC(C)(C)OC(=O)N1CCC(c2cc(-c3cccs3)n[nH]2)CC1	0	0	0	0	-	-	-
CCOc1ccc(N2C(=O)CNC2=S)cc1	0	0	0	0	-	-	-
C=CCN1C(=O)/C(=C/c2ccc(O)cc2)S/C1=N/c1nccs1	-	43.5	44.6	72.7	93.3	91.7	69.4
